Measured values published in paper PMC3968794 (Bioorganic & medicinal chemistry, 2013).
Like-named read-outs stand apart in the source and are kept apart here.

Key:
tubulin [1] = settings: read-out: Inhibition of tubulin polymerization IC50; cell-free assay; ref [61]; cited from earlier work
tubulin [2] = assay: Inhibition of tubulin assembly; format: biochemical; settings: read-out: Inhibition of tubulin polymerization IC50; cell-free assay, tubulin purified from calf brain
Procedure, shortened: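 Calf-brain tubulin; test compound mixtures held on ice 15 min, then GTP added from a 2.5 mM stock. Samples equilibrated at 0 °C for 8 min in the spectrophotometer, then read at 350 nm every 30 s for 3800 s. Temperature program: 0 °C for 100 s, 38 °C for 120 s, 31 °C until 2600 s, then 0 °C to the end.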

[3] = tested on: SK-OV-3, NCI-H460 and DU-145 human cancer cell lines; assay: SRB cytotoxicity assay, three human cancer cell lines stated together; format: cell-based
Procedure, shortened: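 Sulforhodamine B growth-inhibition assay (NCI standard method). Cells were grown in RPMI1640 with 5% fetal bovine serum and 1% gentamicin, then plated and incubated 24 h. Serial dilutions of test compound were added, with 48 h exposure. Cells were fixed with trichloroacetic acid, stained with SRB, and read by optical density. GI50 (concentration halving net protein increase) was calculated from OD data.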

IC50 (tubulin [2]) [µM] | Structure (SMILES) | other results
 | COc1ccc(/C=C\c2cc(OC)c(OC)c(OC)c2)cc1OP(=O)(O)O [CA4P, combretastatin A-4P] | IC50 (tubulin [1]): > 40 µM
> 40 | COc1cc(C2=CCCCc3c2cc(OC)c(OC)c3O)cc(OC)c1OC [Compound 43, 1-Hydroxy-2,3-dimethoxy-5-(3′,4′,5′-trimethoxyphenyl)-benzocyclohept-5-ene] | 
> 40 | COc1cc(C2=CCCCc3ccccc32)cc(OC)c1OC [Compound 41, 5-(3,4,5-trimethoxyphenyl)-benzocyclohept-5-ene] | 
 | COc1ccc2c(c1NC(=O)[C@@H](N)CO)CCCC=C2c1cc(OC)c(OC)c(OC)c1.Cl [Compound 48, 1-(L-ser)amido-5-(3′,4′,5′-trimethoxyphenyl)-2-methoxy-benzocyclohept-5-ene hydrochloride] | Cytotoxicity (in words) ([3]; three human cancer cell lines): inactive in terms of cytotoxicity
> 40 | COc1ccc(C2=CCCCc3c2ccc(OC)c3OC)cc1OC [Compound 35, 1,2-Dimethoxy-5-(3,4-dimethoxyphenyl)-benzocyclohept-5-ene] | 
 | COc1ccc2c(c1O)CCCC=C2c1cc(OC)c(OC)c(OC)c1 [Compound 39, 1-Hydroxy-2-methoxy-5-(3′,4′,5′-trimethoxyphenyl)-benzocyclohept-5-ene] | GI50 ([3]; Homo sapiens, read-out: GI50 (cytotoxicity)): < 0.0001 µM

Structure (SMILES) | IC50 (tubulin [2]) [µM] | other results
COc1cc2c(c(OC)c1O)CCCC=C2c1cc(OC)c(OC)c(OC)c1 [Compound 38, 1,3-Dimethoxy-2-hydroxy-5-(3′,4′,5′-trimethoxyphenyl)-benzocyclohept-5-ene] | > 40 | 
COc1cc(C2=CCCCc3c2ccc(OC)c3OP(=O)(O)O)cc(OC)c1OC [Compound 44, Disodium 2-Methoxy-5-(3′,4′,5′-trimethoxyphenyl)-benzocyclohept-5-ene-1-phosphate] | > 40 | 
